A word on the GI50: it is the concentration giving 50% growth inhibition. Low readings indicate more potent growth inhibition, high ones less potent growth inhibition. As a reminder, the LC50 is the concentration lethal to half of the exposed cells or organisms.

These results are taken from ChEMBL document CHEMBL1138854, “Synthesis and antitumor activity of guanylhydrazones from 6-(2,4-dichloro-5-nitrophenyl)imidazo[2,1-b]thiazoles and 6-pyridylimidazo[2,1-b]thiazoles(1)” (2006).

Test [1] can be described thus: Antitumor activity against leukemia cell lines of the NCI60 panel. In kind it is functional. As to conditions: Homo sapiens; for TGI: read-out: pTGI (converted). Summed up:
(§1)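 Run by NCI in the 60-cell-line panel (details in Supporting Information). Highest concentration 10^-4 M unless noted (one case 10-2.6 M). Values expressed as -log molar concentration giving 50% growth inhibition (pGI50), total cytostasis (pTGI) or 50% cell kill (pLC50); only values >4.00 reported; mean graph midpoint is the calculated panel mean.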

For a further test, the system named is NSCLC. As to the kind of experiment: Antitumor activity against NSCLC cell lines of the NCI60 panel. It is filed as functional. As to conditions: Homo sapiens; for TGI: read-out: pTGI (converted). The method, boiled down:
as §1

A short description of test [2]: Antitumor activity against colon cell lines of the NCI60 panel. As to conditions: Homo sapiens; for TGI: read-out: pTGI (converted). It is filed as functional. The method, boiled down:
as §1

A short description of test [3]: Antitumor activity against CNS cell lines of the NCI60 panel. As to conditions: Homo sapiens; for TGI: read-out: pTGI (converted). It is filed as functional. Summed up: as §1
Test [4] in a line: Antitumor activity against melanoma cell lines of the NCI60 panel. As to conditions: Homo sapiens; for TGI: read-out: pTGI (converted). In kind it is functional. Summed up: as §1
A short description of test [5]: Antitumor activity against ovarian cell lines of the NCI60 panel. It is filed as functional. Particulars: Homo sapiens; for TGI: read-out: pTGI (converted). The method, boiled down: as §1
Test [6] can be described thus: Antitumor activity against renal cell lines of the NCI60 panel. It is filed as functional, Homo sapiens. Particulars: for TGI: read-out: pTGI (converted). Summed up:
as §1

The nature of test [7]: Antitumor activity against prostate cell lines of the NCI60 panel. It is filed as functional. Particulars: Homo sapiens; for TGI: read-out: pTGI (converted). Summed up: as §1
Test [8] is described as follows: Antitumor activity against breast cell lines of the NCI60 panel. In kind it is functional. Particulars: Homo sapiens; for TGI: read-out: pTGI (converted). Summed up: as §1

“And” between values parts separate entries of the source, which are not always exact repeats. Identical values can stand only once.

Regarding `CC(/C=N/NC(=N)N)=N\NC(=N)N` [MITOGUAZONE], the concentration for 50% growth inhibition (GI50) was 7.94 µM in test [1]; 25.1 µM with NSCLC; 12.6 µM in test [2]; 20 µM in test [3]; 39.8 µM in [4]; 15.8 µM in test [5]. The 50% growth inhibitory concentration (GI50) in test [6] (Homo sapiens, renal) was 20 µM; in [7], 100 µM; in test [8] it was 15.8 µM. Besides, the TGI in [1] is 631 µM; with NSCLC it was 316 µM; in [2], 501 µM; in test [3], 251 µM; in test [4] it was 316 µM; in test [5] it was 316 µM. Moreover, the figures for the TGI in test [7] and in [8] were 1580 µM and 316 µM, respectively. Moreover, the median lethal concentration (LC50) in [6] is 501 µM and 2000 µM.
`N=C(N)N/N=C/c1c(-c2ccc(Cl)c([N+](=O)[O-])c2)nc2n1CCS2`: the 50% growth inhibitory concentration (GI50) in [1] is 3.09 µM; in the test on NSCLC, 10.5 µM; in [2], 6.61 µM; in [3] it was 6.92 µM; in [4], 8.32 µM; in [5] it was 9.77 µM. Further, the GI50 in test [6] (Homo sapiens, renal) is 10 µM; in [7], 6.61 µM; in test [8], 11.5 µM. Also, the TGI in test [1] was 13.2 µM; with NSCLC, 38.9 µM; in test [2], 17.4 µM; in test [3], 25.7 µM; in test [4] it was 24 µM; in test [5] it was 30.9 µM. In addition, the TGI in [7] was 20.9 µM; in test [8], 27.5 µM.
As for `N=C(N)N/N=C/c1c(-c2cc([N+](=O)[O-])c(Cl)cc2Cl)nc2sc(Cl)cn12`, the GI50 in test [1] was 3.55 µM; in the test on NSCLC, 22.9 µM; in test [2], 5.75 µM; in test [3], 10.7 µM; in test [4], 11.2 µM; in test [5] it was 19.5 µM. Besides, the GI50 was 29.5 µM in test [6] (Homo sapiens, renal); 19.1 µM in test [7]; 10.5 µM in test [8]. The TGI in test [1] is 44.7 µM; in the test with NSCLC, 72.4 µM; in test [2], 50.1 µM; in [3], 64.6 µM; in test [4], 53.7 µM; in test [5] it was 66.1 µM. Further, the TGI is 81.3 µM in test [6] (Homo sapiens, renal); 93.3 µM in test [7]; 38.9 µM in test [8].
`N=C(N)N/N=C/c1c(-c2cc([N+](=O)[O-])c(Cl)cc2Cl)nc2sccn12`: the GI50 is 1.45 µM in test [1]; 1.78 µM with NSCLC; 1.02 µM in [2]; 1.55 µM in [3]; 1.58 µM in test [4]; 1.86 µM in [5]. Besides, the GI50 in test [6] (Homo sapiens, renal) was 2 µM; in [7], 2.09 µM; in test [8], 2.82 µM. Also, the TGI in [1] was 4.27 µM; in the test with NSCLC, 3.47 µM; in test [2], 2.14 µM; in [3], 3.47 µM; in [4], 3.02 µM; in test [5], 3.55 µM. Further, in test [8], the TGI is 6.03 µM.
On to `CCc1cn2c(/C=N/NC(=N)N)c(-c3cc([N+](=O)[O-])c(Cl)cc3Cl)nc2s1`, for which the GI50 in [1] is 0.933 µM; in the test with NSCLC, 1.7 µM; in test [2], 1.38 µM; in test [3], 1.45 µM; in test [4], 1.51 µM; in test [5], 1.58 µM. In addition, the GI50 in [6] (Homo sapiens, renal) was 1.51 µM; in test [7], 1.58 µM; in [8] it was 1.66 µM. Besides, the TGI in test [1] is 3.24 µM; in the test with NSCLC, 3.16 µM; in test [2] it was 2.95 µM; in test [3] it was 2.82 µM; in [4], 2.82 µM; in test [5] it was 3.09 µM. Further, the TGI in test [7] is 3.09 µM; in [8] it was 4.27 µM.
As to `Cc1sc2nc(-c3ccncc3)c(/C=N/NC(=N)N)n2c1C`, the GI50 is 30.2 µM in test [1]; 38.9 µM in the test on NSCLC; 35.5 µM in [2]; 38.9 µM in test [3]; 38 µM in [4]; 53.7 µM in test [5]. Further, the GI50 in test [6] (Homo sapiens, renal) was 39.8 µM; in test [7], 55 µM; in test [8], 43.7 µM. The TGI is 95.5 µM in test [1]; 97.7 µM in the test with NSCLC; 79.4 µM in [2]; 93.3 µM in [3]; 83.2 µM in test [4]; 97.7 µM in [5]. Moreover, the TGI in [6] (Homo sapiens, renal) is 89.1 µM; in test [8], 91.2 µM.
`Cc1csc2nc(-c3cc([N+](=O)[O-])c(Cl)cc3Cl)c(/C=N/N=C(N)N)n12`: the 50% growth inhibitory concentration (GI50) in [1] is 2.51 µM; in the test with NSCLC, 17 µM; in [2], 15.1 µM; in [3] it was 17.8 µM; in test [4] it was 16.2 µM; in test [5], 17 µM. In addition, the GI50 in [6] (Homo sapiens, renal) was 17 µM; in [7] it was 16.6 µM; in test [8], 15.5 µM. The TGI in test [1] was 25.7 µM; with NSCLC, 35.5 µM; in [2] it was 33.1 µM; in test [3], 34.7 µM; in test [4] it was 31.6 µM; in test [5], 37.2 µM. For the same compound, the TGI in test [6] (Homo sapiens, renal) is 33.1 µM; in test [7], 35.5 µM; in test [8], 32.4 µM.
With `N=C(N)N/N=C/c1c(-c2cc([N+](=O)[O-])c(Cl)cc2Cl)nc2n1CCS2`, the GI50 in test [1] was 0.339 µM; with NSCLC, 1.15 µM; in test [2], 0.447 µM; in [3], 0.302 µM; in [4] it was 0.759 µM; in test [5], 1.32 µM. Also, the concentration for 50% growth inhibition (GI50) in test [6] (Homo sapiens, renal) was 1.17 µM; in test [7], 0.813 µM; in test [8] it was 0.617 µM. The TGI is 3.16 µM in test [1]; 2.57 µM with NSCLC; 2.19 µM in test [2]; 9.55 µM in test [3]; 2.51 µM in [4]; 2.82 µM in test [5]. The TGI in test [6] (Homo sapiens, renal) is 2.88 µM; in test [7], 3.09 µM; in [8], 10.5 µM.
`Cc1cn2c(/C=N/NC(=N)N)c(-c3ccncc3)nc2s1`: the GI50 in [1] was 9.77 µM; with NSCLC, 16.6 µM; in [2] it was 15.8 µM; in test [3], 16.2 µM; in test [4] it was 19.5 µM; in [5] it was 16.6 µM. The concentration for 50% growth inhibition (GI50) is 23.4 µM in [6] (Homo sapiens, renal); 17.4 µM in [7]; 34.7 µM in [8]. The TGI in [1] was 28.2 µM; in the test on NSCLC, 33.1 µM; in [2], 34.7 µM; in [3] it was 30.9 µM; in [4], 39.8 µM; in test [5], 34.7 µM. For the same compound, the TGI in [6] (Homo sapiens, renal) was 42.7 µM; in test [7] it was 32.4 µM; in [8] it was 47.9 µM.
Consider `Cc1cn2c(/C=N/NC(=N)N)c(-c3ccccn3)nc2s1`, for which the GI50 in test [1] was 3.63 µM; with NSCLC it was 10.2 µM; in test [2] it was 8.13 µM; in test [3], 8.13 µM; in test [4] it was 9.77 µM; in [5], 17.4 µM. The GI50 in test [6] (Homo sapiens, renal) is 7.94 µM; in test [7], 7.94 µM; in [8], 8.91 µM. For the same compound, the TGI was 32.4 µM in the test on NSCLC; 29.5 µM in test [2]; 26.9 µM in test [3]; 28.8 µM in [4]; 63.1 µM in test [5]; 39.8 µM in test [7]. The TGI in test [8] was 37.2 µM.
Take `Cc1cn2c(/C=N/NC(=N)N)c(-c3cc([N+](=O)[O-])c(Cl)cc3Cl)nc2s1`: the GI50 is 1.62 µM in test [1]; 2.51 µM in the test with NSCLC; 0.661 µM in test [2]; 2.14 µM in test [3]; 2.29 µM in test [4]; 2.09 µM in [5]. Besides, the GI50 in test [6] (Homo sapiens, renal) was 2.09 µM; in test [8], 4.17 µM. Also, the TGI is 19.5 µM in the test on NSCLC; 49 µM in test [2]; 19.5 µM in test [5]; 11.7 µM in test [6] (Homo sapiens, renal); 2.34 µM in [7]. For the same compound, in [6] (Homo sapiens, renal, read-out: Log LC50 (converted)), the median lethal concentration (LC50) was 60.3 µM.
On to `N=C(N)N/N=C/c1c(-c2cccnc2)nc2sc(Cl)cn12`, for which the 50% growth inhibitory concentration (GI50) in test [1] is 13.8 µM; in the test with NSCLC it was 20 µM; in test [2], 8.51 µM; in test [3], 15.1 µM; in test [4], 18.2 µM; in test [5] it was 15.5 µM. In addition, the GI50 in test [6] (Homo sapiens, renal) was 18.2 µM; in [7] it was 15.1 µM; in [8] it was 16.6 µM. Further, the TGI in test [1] was 42.7 µM; in the test with NSCLC, 41.7 µM; in [2], 21.9 µM; in test [3], 31.6 µM; in test [4] it was 36.3 µM; in test [5] it was 36.3 µM. Further, the TGI in [6] (Homo sapiens, renal) was 35.5 µM; in [7], 28.2 µM; in [8] it was 46.8 µM.
On to `N=C(N)N/N=C/c1c(-c2ccccn2)nc2sc(Cl)cn12`, for which the GI50 is 4.37 µM in test [1]; 8.71 µM in the test with NSCLC; 7.08 µM in test [2]; 5.62 µM in [3]; 7.76 µM in [4]; 7.08 µM in [5]. The concentration for 50% growth inhibition (GI50) in test [6] (Homo sapiens, renal) was 7.94 µM; in [7], 9.33 µM; in test [8], 8.91 µM. Moreover, the TGI in [1] was 13.2 µM; in the test with NSCLC, 18.6 µM; in [2] it was 15.1 µM; in test [3], 11.5 µM; in test [4], 15.1 µM; in test [5], 14.5 µM. Moreover, the TGI in test [6] (Homo sapiens, renal) was 15.1 µM; in [7] it was 17.8 µM; in test [8], 20.9 µM.
